Entries after “also recorded” stand apart in the source; their conditions may differ. No end group written: not given here.
What was measured:
[1] = test system: DQ molecules; assay: Peptide elution and HPLC-MS/MS, several DQ molecules reported together; parameters: species or system human
In short: (§1)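 About 1×10^9 sorted, stably transduced 293T cells expressing DQ+Ii or DQ+Ii+DM were lysed. DQ was captured with anti-DQ mAb SPVL3 on protein A beads. Bound peptides were eluted, separated by HPLC and sequenced by HPLC-MS/MS. Nested Ii-derived peptides were assigned to the CLIP1 core or the CLIP2 register. Results come from 2 independent experiments.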

[2] = test system: DQ1; assay: Cell surface CLIP by flow cytometry, 293T cells expressing DQ1; format: cell-based, human; settings: 293T DQ1, even in the absence of DM, CerCLIP.1 mAb
In short: (§2)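 Human 293T cells (no endogenous Ii, DM or DQ) were lentivirally transduced with full-length DQ α/β (T2A-linked, GFP vector), Ii, and DM (mCherry vector). They were sorted for GFP, DQ and mCherry. Surface staining used PerCP-Cy5.5 Cer.CLIP1 and biotinylated SPVL3 anti-DQ with streptavidin-APC or -PE-Cy7. Gating was on matched GFP/mCherry levels. Read-outs were MFI and the CLIP/DQ MFI ratio with vs without DM, from 3 independent experiments, mean + SD.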

[3] = test system: DQ6; assay: Cell surface CLIP by flow cytometry, 293T cells expressing DQ6; format: cell-based, human; settings: CerCLIP.1 mAb
In short: as §2

[4] = test system: DQ alleles in T2 cells; format: cell-based, human; settings: T2 lymphoblastoid cells, absence or presence of HLA-DM, flow cytometry
In short: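 Human B-cell hybrid T2 line (endogenous Ii, MHC class II region deleted) expressing each DQ allele with or without HLA-DM. Cells surface-stained with PerCP-Cy5.5 anti-CLIP (Cer.CLIP1) and biotinylated anti-DQ (SPVL3) detected by streptavidin-APC or -PE-Cy7, alongside isotype-matched controls. Analysed by flow cytometry.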

[5] = test system: DQ6; assay: Peptide elution and HPLC-MS/MS, DQ6; parameters: species or system human; settings: 293T DQ6+Ii+DM, 2 independent experiments
In short: as §1

[6] = test system: DQ8; assay: Cell surface CLIP by flow cytometry, 293T cells expressing DQ8; format: cell-based, human
In short: as §2

[7] = test system: DQ2; assay: Cell surface CLIP by flow cytometry, 293T cells expressing DQ2; format: cell-based, human
In short: as §2

[8] = test system: DQ2-8; assay: Cell surface CLIP by flow cytometry, 293T cells expressing DQ2-8 trans-dimer; format: cell-based, human
In short: as §2

[9] = test system: DQ8-2; assay: Cell surface CLIP by flow cytometry, 293T cells expressing DQ8-2 trans-dimer; format: cell-based, human
In short: as §2

[10] = test system: DQ2 with Gly at position 53; settings: ref [22]; cited from earlier work
[11] = test system: sDQ6; assay: FP assay of CLIP dissociation from sDQ6; format: binding, human; settings: 50 nM sDQ6-^488CLIP, sDM 0 to 2000 nM, 37°C, pH 5.0
In short: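 sDQ6 secreted by lentivirus-transduced 293T cells, purified by His-resin then anti-DQ affinity, and thrombin-cleaved overnight. It was loaded with Alexa 488-labelled CLIP (1:5) plus 100 nM sDM for 3 h at 37°C in pH 5.0 citrate-phosphate/NaCl/Tween buffer, then spin-desalted. 50 nM complex, 0–2000 nM sDM and 100 μM unlabelled CLIP1 were read by FP at 37°C. FP was normalised to free-peptide background; rate enhancement was expressed relative to no-DM rate.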

[12] = test system: DQ8 βE86A; assay: Cell surface CLIP by flow cytometry, 293T cells expressing DQ8 βE86A mutant; format: cell-based, human; settings: 293T + Ii, with vs without DM; βE86A disrupts two H-bonds; CLIP/DQ ratio
[13] = test system: DQ8 βT89G; assay: Cell surface CLIP by flow cytometry, 293T cells expressing DQ8 βT89G mutant; format: cell-based, human; settings: 293T + Ii, with vs without DM; βT89G disrupts one H-bond; CLIP/DQ ratio
[14] = test system: DQ2-8; assay: Peptide elution and HPLC-MS/MS, DQ2-8; parameters: species or system human; settings: 293T DQ2-8+Ii+DM, 2 independent experiments
In short: as §1

[15] = test system: DQ2; assay: Peptide elution and HPLC-MS/MS, DQ2; parameters: species or system human; settings: 293T DQ2+Ii+DM, 2 independent experiments
In short: as §1

[16] = test system: DQ8-2; assay: Peptide elution and HPLC-MS/MS, DQ8-2; parameters: species or system human; settings: 293T DQ8-2+Ii+DM, 2 independent experiments
In short: as §1

[17] = test system: DQ1; assay: Peptide elution and HPLC-MS/MS, DQ1; parameters: species or system human
In short: as §1

[18] = test system: DQ8; assay: Peptide elution and HPLC-MS/MS, DQ8; parameters: species or system human; settings: 293T DQ8+Ii+DM, 2 independent experiments
In short: as §1

[19] = molecular target: soluble recombinant HLA-DQ8 (human); assay: fluorescence polarisation
[20] = molecular target: soluble recombinant HLA-DQ6 (human); assay: fluorescence polarisation

## PSSGLGVTKQDLGPVPM [CLIPc, reference compound]
[1]; DQ samples from 293T cells
  CLIPc detection in eluates: detected by HPLC-MS/MS from all of the samples (DQ2, DQ2-8 and DQ8-2), except DQ8

## CLIP: Class II associated invariant chain peptide; Ii-derived, endogenous on DQ-expressing cells (Ac-VSK(Alexa Fluor 488)MRMATPLLMQ)
[2]
  Cell surface CLIP level, no DM: no detectable CLIP peptide
[3]; 293T DQ6+Ii+DM, 3 independent experiments
  Cell surface CLIP upon DM co-expression: complete loss of cell surface CLIP
[3]; 293T DQ6+Ii, absence of DM, MFI
  Cell surface CLIP level, no DM: high
[4]
  DM editing of CLIP in T2 cells: consistent with those obtained with 293T cells
[1]; 293T DQ+Ii without DM, all DQ alleles, 2 independent experiments
  CLIP peptides eluted, no DM: prominently presented by all DQ alleles
[5]
  CLIP in peptide eluate, with DM: not detected
[6]; 293T DQ8+Ii+DM, CerCLIP.1 mAb, flow cytometry, 3 independent experiments
  Cell surface CLIP upon DM co-expression: retain high levels of cell surface CLIP
[6]; 293T DQ8+Ii, absence of DM, CerCLIP.1 mAb, flow cytometry, MFI
  Cell surface CLIP level, no DM: high
[6]; 293T cells co-expressing DM with DQ8
  Reduction in cell surface CLIP by DM: little or no reduction in CLIP levels
[7]; 293T DQ2+Ii+DM, CerCLIP.1 mAb, flow cytometry, 3 independent experiments
  DM editing of CLIP upon DM co-expression: relatively resistant to DM editing
[7]; 293T DQ2+Ii, absence of DM, CerCLIP.1 mAb, flow cytometry, MFI
  Cell surface CLIP level, no DM: high
[7]; 293T, DQ2
  DM editing resistance relative to DQ8 and DQ2-8: less striking
[8]; 293T DQ2-8+Ii+DM, CerCLIP.1 mAb, flow cytometry, 3 independent experiments
  Cell surface CLIP upon DM co-expression: retain high levels of cell surface CLIP
[8]; 293T DQ2-8+Ii, absence of DM, CerCLIP.1 mAb, flow cytometry, MFI
  Cell surface CLIP level, no DM: high
[8]; 293T cells co-expressing DM with DQ2-8
  Reduction in cell surface CLIP by DM: little or no reduction in CLIP levels
[9]; 293T DQ8-2+Ii+DM, CerCLIP.1 mAb, flow cytometry, 3 independent experiments
  Cell surface CLIP upon DM co-expression: retain high levels of cell surface CLIP
[9]; 293T DQ8-2+Ii, absence of DM, CerCLIP.1 mAb, flow cytometry, MFI
  Cell surface CLIP level, no DM: high
[9]; 293T, DQ8-2 trans-dimer
  DM editing resistance relative to DQ8 and DQ2-8: less striking

## DM: non-classical MHC protein HLA-DM catalyzing CLIP release and peptide exchange
[10]
  DM sensitivity after Gly insertion at α53 of DQ2: restored DM sensitivity; also recorded: marked increase in DM-mediated rate enhancement in the dissociation of a DQ2 binding peptide
[4]
  DM editing of CLIP in T2 cells: DQ2 and DQ2-8 were less sensitive to DM than DQ8
[11]
  Dissociation rate versus DM concentration: Peptide dissociation rates increased with increasing DM concentration; also recorded: rates appeared to saturate with increasing DM concentration
[6]; 293T DQ+Ii+DM, DQ8 compared with DQ2-8, DQ2, DQ8-2
  Hierarchy of DM sensitivity among DQ molecules: DQ8 being the least sensitive, followed by DQ2-8, DQ2, and DQ8-2
[12]
  Change in DM sensitivity of DQ8 mutant: partially restore sensitivity to DM
[13]
  Change in DM sensitivity of DQ8 mutant: little change in DM sensitivity

## LPKPPKPVSKMRMATPLLMQA [CLIP1]
[14]
  CLIP1 in peptide eluate, with DM: detected
[15]
  CLIP1 in peptide eluate, with DM: detected
[16]
  CLIP1 in peptide eluate, with DM: detected
[17]; 293T DQ1+Ii without DM
  CLIP peptides in eluate, no DM: detected
[17]; 293T DQ1+Ii+DM
  CLIP peptides in eluate, with DM: not in samples co-expressing DM
[18]
  CLIP1 in peptide eluate, with DM: detected

## Ac-VSK(Alexa Fluor 488)MRMATPLLMQ [Alexa Fluor 488-labeled N-acetylated CLIP peptide]
[19]
  intrinsic half-life of the complex: 58 h
[20]
  intrinsic half-life of the complex: 7 h
